Measurements published in publication PMC8259413 (Biochemistry, 2015).

Legend:
[1] = molecular target: Pol β binary complex (Pol β/sngDNA) (Rattus norvegicus, UniProt P06766); format: binding; conditions: for ΔH of binding (ITC) / ΔS of binding (ITC): binding to Pol β binary complex, 23 °C
In short: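 Binary complex formed with 20-mer single-nucleotide-gapped duplex DNA (DNA:protein ~1.5:1). Ligands were nonhydrolyzable α,β-imido dNTP analogues, titrated in matched buffer (50 mM HEPES, 100 mM NaCl, 5 mM MgCl₂, 2 mM DTT, pH 7.4) at 1000 rpm with 250 s between injections. Matching analogue: 0.2 mM into 0.013 mM complex. Mismatching analogue: 6 mM into 0.106 mM complex.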

[2] = molecular target: binary Pol β complex (Pol β/sngDNA) (Homo sapiens, UniProt P06746); experiment: NMR lineshape analysis; format: binding, rat
In short: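 It was titrated with Mg²⁺-containing nonhydrolyzable matching (0–2:1) or mismatching (0.15–4.6:1) dNTP analogue, followed by ¹H–¹⁵N TROSY/HSQC. Resonances resolved in both dimensions throughout were fitted to a two-state model for koff and KD.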

| fold weaker binding than the matching nucleotide ([1]; based upon ITC data) | ΔH of binding (ITC) [1] | ΔS of binding (ITC) [1] | fold greater koff than that measured for the matching nucleotide ([2]; NMR line shape data) | kex of nucleotide binding/dissociation within the binding cavity ([2]; in the presence of 3.0 mM dApNHpp, estimated) | koff (NMR lineshape analysis) ([2]; two-state model, global fit of nine residues, 23 °C) | SMILES |
| --- | --- | --- | --- | --- | --- | --- |
| approximately 300 fold | 8.84 ± 2.2 kcal/mol | 195 ± 32 J/mol−K | approximately 50 fold | ~7000 s⁻¹ |  | Nc1ncnc2c1ncn2[C@H]1C[C@H](O)[C@@H](COP(=O)(O)NP(=O)(O)OP(=O)(O)O)O1 [dApNHpp, 2′-deoxyadenosine-5′[(α,β)-imido]triphosphate] |
|  | 22.2 ± 0.24 kcal/mol | 432 ± 5 J/mol−K |  |  | 5.1 s⁻¹ | Nc1ccn([C@H]2C[C@H](O)[C@@H](COP(=O)(O)NP(=O)(O)OP(=O)(O)O)O2)c(=O)n1 [dCpNHpp, 2′-Deoxycytidine-5′-[(α,β)-imido]triphosphate] |
